# Assay outcomes deposited in PubChem by several laboratories.
# VLA-4 inh = inhibition in human VLA-4 binding assay, primary screen, VLA-4 allosteric modulator project, MLPCN library, flow cytometry, VLA-4 expressing cells | Integrin alpha-4 (Homo sapiens), P13612 | ligand binding flow cytometry | inhibition, % (about 7 µM as worked out from the volumes in the protocol) | hit rate 0.2% among 330,000; in the data active means inhibition above about 50%
# Target sequence (P13612 whole entry, looked up): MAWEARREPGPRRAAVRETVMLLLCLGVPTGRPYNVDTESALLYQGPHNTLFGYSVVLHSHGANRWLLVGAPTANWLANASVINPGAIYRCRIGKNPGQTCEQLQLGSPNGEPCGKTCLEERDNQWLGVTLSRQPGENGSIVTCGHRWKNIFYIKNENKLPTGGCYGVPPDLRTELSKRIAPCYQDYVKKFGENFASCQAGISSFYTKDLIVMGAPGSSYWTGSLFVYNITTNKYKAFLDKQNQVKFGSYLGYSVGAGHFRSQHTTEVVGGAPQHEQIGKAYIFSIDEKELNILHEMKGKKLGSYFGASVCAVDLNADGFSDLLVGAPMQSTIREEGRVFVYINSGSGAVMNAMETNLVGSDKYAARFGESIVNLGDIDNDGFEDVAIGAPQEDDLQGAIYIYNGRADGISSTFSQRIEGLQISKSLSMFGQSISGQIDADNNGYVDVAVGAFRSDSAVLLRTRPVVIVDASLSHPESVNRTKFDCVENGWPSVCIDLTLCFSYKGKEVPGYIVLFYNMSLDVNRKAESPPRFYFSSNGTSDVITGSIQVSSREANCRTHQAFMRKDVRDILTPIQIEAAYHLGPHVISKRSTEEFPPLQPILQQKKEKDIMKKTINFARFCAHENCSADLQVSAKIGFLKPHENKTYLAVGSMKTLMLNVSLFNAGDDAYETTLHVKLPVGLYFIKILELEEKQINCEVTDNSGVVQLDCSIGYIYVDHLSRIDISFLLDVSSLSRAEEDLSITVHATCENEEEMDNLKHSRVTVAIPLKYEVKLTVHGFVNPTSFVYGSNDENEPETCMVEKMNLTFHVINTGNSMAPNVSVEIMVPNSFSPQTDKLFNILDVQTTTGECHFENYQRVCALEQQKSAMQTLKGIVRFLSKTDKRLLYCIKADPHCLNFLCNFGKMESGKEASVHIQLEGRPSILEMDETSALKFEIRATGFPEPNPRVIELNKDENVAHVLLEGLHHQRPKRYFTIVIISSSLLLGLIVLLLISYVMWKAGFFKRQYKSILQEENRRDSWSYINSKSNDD
# TAAR1 ag = human TAAR1 agonists, primary screen, Fluo-8 calcium fluorescence, CHO RD-HGA16 cells. activation, % at 3 µM. AID 624467, 2012. hit rate 0.99% among 360,000. vehicle wells 0%, saturating PEA agonist 100%. Trace amine-associated receptor 1 (Homo sapiens), Q96RJ0;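 active means activation above the mean activation of all test compounds in the run plus 3 SD, cut at about 38% in these data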
#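 System: CHO-derived RD-HGA16 cells with stable Gα16 and human TAAR1 / Times: 17-24 h plating, Fluo-8 75 min 37 °C, 30 min RT / Technique: calcium-sensitive Fluo-8 signal, excitation 470-495, emission 515-575 nm / Measure: % activation relative to PEA EC100 response / Benchmarks: DMSO and PEA EC100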
# Rce1 inhib = yeast Rce1p protease inhibitors, primary screen, biochemical, fluorescence, cell-free homogeneous; CAAX prenyl protease 2 (Saccharomyces cerevisiae (strain ATCC 204508 / S288c)), Q03530; yeast membranes, quenched prenylated peptide cleavage fluorescence; calls only; hit rate 0.27% among 290,000; AID 2563, 2010;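 active means fall in fluorescence gain of 50% or more versus controls, with final raw signal at or below 3038400; inconclusive means same 50% fall but final raw signal above 3038400; inactive means fall in fluorescence gain under 50%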;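 further: plate controls were neutral control wells for no effect and wells lacking membranes for full effect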
# Platelet DG rel = inhibitors of platelet dense granule secretion, primary screen, cell-based, MLPCN, human platelets; hit rate 0.22% among 300,000; human platelet-rich plasma, SFLLRN dense granule ATP release, luminescence; inhibition, %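 (compounds screened at 7.5 µM in platelet-rich plasma)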;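 active means mean replicate score, as percent of positive control, at or above 50; inconclusive means mean below 50 but at least one replicate at or above 50; inactive means mean and every replicate below 50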
# TAAR1 antag = human TAAR1 antagonists, primary screen, Fluo-8 calcium fluorescence, CHO RD-HGA16 cells. Trace amine-associated receptor 1 (Homo sapiens), Q96RJ0. antagonist. inhibition, % at 3 µM. hit rate 1.5% among 360,000. AID 624466, 2012;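 active means inhibition above a per-plate cutoff, the mean inhibition of test compounds on that plate plus 3 SD, cut at about 49% in these data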;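 further: 0% = DMSO plus EC80 beta-PEA response and 100% = DMSO alone without agonist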
#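 System: RD-HGA16 CHO cells with stable hTAAR1 and Gα16 | Probe or stimulus: EC80 β-phenethylamine stimulus | Dosing: 3 µM, single point | Times: Dye loading 75 min at 37 °C, then 30 min room temperature | Measured by: Fluo-8 calcium-sensitive fluorescence | Read-out basis: % inhibition of agonist calcium response | Replicates: n of 1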
# * marks the source's active call; other numbers are inactive results; i = inactive; u = inconclusive; x = not tested or not shown; + = active, no number. Most compounds without a hit are left out; they make up all but 2.6% or so of the library.
SMILES,VLA-4 inh,TAAR1 ag,Rce1 inhib,Platelet DG rel,TAAR1 antag
COc1ccc(NC(=O)C2CCCCN2S(=O)(=O)c2ccccc2)cc1S(=O)(=O)N1CCOCC1 (centres undefined),x,21,x,x,58*
COCC(=O)Nc1nc2ccccc2s1,10,4,i,-1,12
COC(=O)C(Cc1ccccc1)OS(N)(=O)=O (centres undefined),28,1,+,-2,7
CC(NCC(O)COc1ccc(Br)cc1)c1ccccc1 (centres undefined),1,43*,i,14,3
COc1cccc(C2=CC(=O)CC(c3ccco3)C2)c1 (centres undefined),2,2,i,-2,-5
O=S(=O)(Nc1ccc(F)cc1)c1ccc(S(=O)(=O)N2CCOCC2)cc1,-4,61*,x,x,38
C=C(C)C(COc1c2occc2cc2ccc(=O)oc12)OC(C)(C)C(O)COc1c2occc2cc2ccc(=O)oc12 (centres undefined),3,16,x,x,58*
O=C(/C=C/c1ccccc1Cl)Nc1ccncc1,-1,29,i,u,22
C=CCn1c(C)cc(C2=NNC(=NCc3ccccc3)SC2)c1C,1,2,i,-1,-14
Fc1ccc(CSc2nnc(-c3ccccn3)o2)cc1,4,1,i,0,-22
C[C@H](NC(=O)c1nc[nH]c1C(=O)NCC(=O)OCc1ccccc1)C(=O)OC(C)(C)C,-21,16,i,-2,48
O=C1c2ccccc2C(=O)N1c1ccc(Cl)cc1,4,x,x,0,x
CC(C)Nc1nc(NC(C)(C)C)nc(Oc2ccc(=O)n(C)n2)n1,-5,39*,i,-1,-1
Cc1cc(C)c(NS(=O)(=O)c2ccccc2)c(C)n1,x,0,x,x,-8
C=CCn1c2ccccc2c(=O)c2cc(C#Cc3ccccn3)ccc21,0,6,x,x,29
CCC(C)N(C(=O)CSc1nnc(NC(C)C)s1)C1CCS(=O)(=O)C1 (centres undefined),-6,4,i,17,-12
Oc1ccc(Cl)cc1CNCc1ccc(Cl)nc1,16,40*,x,x,12
COc1cc(-c2cc(NC(C)=O)c3ncc(-c4ccc(F)cc4)n3c2)cc(OC)c1OC,x,13,x,x,52*
COc1ccc(C(N)c2csc(Nc3cc(Oc4ccccc4)ncn3)n2)cc1 (centres undefined),x,38*,x,x,30
CCOc1cc(CNC2CCCC2)cc(Cl)c1OCc1ccccc1,-1,58*,i,13,19
COc1ccc(C(=O)Nc2nc3ccccc3c(=O)[nH]2)cc1,11,10,i,13,-10
NS(=O)(=O)c1cccc(C(=O)N2CCCc3ccccc32)c1,x,1,x,x,-18
CCCCN1CC(COCc2ccccc2)Oc2cccc(OCCN3C(=O)[C@@H]4[C@H](C3=O)C3C=C[C@H]4C3)c2S1(=O)=O (some centres undefined),x,18,x,x,70*
C[C@@H]1CN([C@@H](C)CO)C(=O)c2cc(-c3cccnc3)cnc2O[C@H]1CN(C)C(=O)c1cccc(F)c1,x,3,x,x,-21
COc1ccc(S(=O)(=O)Nc2ccccc2N2CCOCC2)cc1OC,14,0,x,x,8
SMILES,VLA-4 inh,TAAR1 ag,Rce1 inhib,Platelet DG rel,TAAR1 antag
CN(C(=O)COC(=O)c1ccccc1C(=O)c1ccccc1)c1ccccc1,19,3,x,x,-3
COC(=O)C1=C(C)N(C)C(=NCC2CC2)NC1c1cccc(C(F)(F)F)c1 (centres undefined),x,3,x,x,6
CNC(=S)N(C1=NCC(c2ccc([N+](=O)[O-])cc2)S1)c1ccccc1 (centres undefined),-4,-1,i,-4,-8
O=C(O)c1ccc(Nc2nc3ccc(Cl)cc3[nH]2)cc1,37,9,+,2,-23
CC(C)(C)c1ccc(NC(=O)COc2ccc(-n3ccnc3)cc2)cc1,4,22,i,1,57*
Cc1ccc(CNC(=O)Nc2ccc3c(c2)N(C)C(=O)CS3)cc1,-1,9,i,-7,21
Cc1cc(C)cc(NC(=O)c2ccc(Cn3nc(C)c(Cl)c3C)o2)c1,43,29,i,0,54*
COc1ccc2sc(-c3ccc(S(C)(=O)=O)cc3)c(C(=O)NCCc3c[nH]c4ccccc34)c2c1,19,28,x,x,58*
COC(=O)c1cc(S(=O)(=O)N2CCN(C3CCCCC3)CC2)c[nH]1,6,x,i,-8,x
O=C(NCCc1ccccc1)C1CCC(CNS(=O)(=O)c2ccccc2)CC1 (centres undefined),4,28,i,-2,5
Cc1nnc(NC(=O)Nc2cccc(Cl)c2)s1,-1,43*,i,10,36
CC1(C(=O)O)CCN1C(=O)COc1ccc(Cl)cc1 (centres undefined),x,1,x,x,-7
Clc1ccccc1OCCNc1nc(NCC2CC2)nc2ccsc12,x,9,x,x,49*
CC(C)(Sc1ccc(CCN(CCCCC2CCCCC2)C(=O)NC2CCCCC2)cc1)C(=O)O,-4,-1,x,x,-19
N#CC(c1ccc(F)cc1)c1ccc(C(=O)c2ccc(F)cc2)cc1 (centres undefined),1,22,i,-3,56*
COCCN(CC(=O)Nc1cccc(C)c1C)C(=O)c1cc(-c2cccs2)nn1-c1ccccc1,-6,18,x,x,51*
CCOC(=O)c1c(NC(=O)COC(=O)c2ccccc2NC)sc(C(=O)N(C)C)c1C,2,1,i,-12,-36
C=CC[C@H](CC(=O)N(CCO)Cc1ccccc1)C(=O)NC[C@@H](OC(=O)[C@@H](CC=C)Cc1ccc(F)cc1)c1ccccc1,10,11,x,x,56*
CC(C)C[C@@H]1Cc2[nH]c(=S)[nH]c(=O)c2[C@H](CCc2ccccc2)O1,x,8,x,x,-29
CC(=O)N(C)c1ccc(NC(=O)/C=C/c2ccccc2Cl)cc1,17,19,+,2,37
OC[C@@H]1CN(Cc2cccc(C(F)(F)F)c2)C[C@H](n2cnc3c(NCc4ccc(F)cc4)ncnc32)O1,x,8,x,x,30
O=C(O)c1cc(S(=O)(=O)N2CC3CC3C2C(=O)O)c(Cl)cc1Cl (centres undefined),-11,0,i,-8,-7
CCN1C(=O)CC(C(=O)Nc2ccc(F)cc2)SC1=Nc1ccc2c(c1)OCO2 (centres undefined),-4,17,i,-1,52*
O=[N+]([O-])c1ccc(-c2cnc(SCc3ccccc3Cl)[nH]2)cc1,4,1,i,-26,52*
CSCC[C@H]1COC[C@@H](Cc2ccccc2)N1c1ccccc1,x,1,x,x,-12
CC1(C(=O)NS(=O)(=O)c2cccc(C#N)c2)CCN1C(=O)c1ccco1 (centres undefined),x,3,x,x,-9
COc1ccc(C2C(Oc3ccccc3C)C(=O)N2Cc2ccc(F)cc2)cc1OC (centres undefined),-2,1,i,4,32
O=C(c1ccc(COc2ccccc2Cl)o1)N1CCN(Cc2ccc3c(c2)OCO3)CC1,1,9,i,-6,30
